The source of these data is ChEMBL document CHEMBL1126568, “Nucleosides and nucleotides. 122. 2'-C-cyano-2'-deoxy-1-beta-D-arabinofuranosylcytosine and its derivatives. A new class of nucleoside with a broad antitumor spectrum” (J Med Chem, 1993).

SMILES strings stand for the structures.

For assay [1], the system named is L1210. Kind of assay: Percent inhibition against murine leukemia L1210 at 100 ug/mL. Type of assay: functional. The conditions noted are these: Mus musculus. The method in brief: (§1)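 MTT growth assay: 2 × 10³ cells/well exposed to compound or left untreated for 72 h. MTT then added for 4 h more; formazan dissolved in DMSO and OD read at 540 nm. % inhibition = [1 − OD sample/OD control] × 100. IC₅₀ (μM) is the concentration giving 50% growth inhibition. Single-concentration inhibition measured at 100 μg/mL.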

Assay [2] is described as follows: Percent inhibition against human oral epidermoid carcinoma KB cells at 100 ug/mL. The format is functional. In outline: as §1
The subject of assay [3] is QG-95. Kind of assay: Tested in vitro against QG-95 human squamous cell carcinoma. The format is functional, cell-based. The method in brief: as §1
Assay [4] relates to KKLS. Put plainly: Tested in vitro against KKLS human stomach adenocarcinoma. Type of assay: functional, cell-based. The method in brief: as §1
For assay [5], the system named is PC-8. Kind of assay: Tested in vitro against PC-8 human lung adenocarcinoma. Type of assay: functional, cell-based. In outline:
as §1

The test system of assay [6] is SW48. Put plainly: Tested in vitro against SW-48 human colon adenocarcinoma. Type of assay: functional, cell-based. The method in brief:
as §1

For assay [7], the system named is OST. Put plainly: Tested in vitro against OST human osteosarcoma. The format is functional, cell-based. The method in brief: as §1
Assay [8] is described as follows: Tested in vitro inhibitory activity against human oral epidermoid carcinoma KB cells. The format is functional, cell-based. In outline:
as §1

The test system of assay [9] is KATO III stomach cancer cell line. Kind of assay: Tested in vitro against KATO-III human stomach adenocarcinoma. Type of assay: functional, cell-based. The method in brief: as §1
Assay [10] has as its system ST-KM-1. Kind of assay: Tested in vitro against ST-KM human stomach adenocarcinoma. The format is functional, cell-based. Particulars: ST-KM-1, Stomach. In outline:
as §1

For assay [11], the system named is MKN-45. Put plainly: Tested in vitro against MKN-45 human stomach adenocarcinoma. Type of assay: functional, cell-based. The conditions noted are these: MKN-45, Stomach. The method in brief:
as §1

Assay [12] relates to A-375. Kind of assay: Tested in vitro against A-375 cell line human melanoma. Type of assay: functional, cell-based. The method in brief:
as §1

The test system of assay [13] is MCF7. Put plainly: Tested in vitro against MCF-7 human breast adenocarcinoma. Type of assay: functional, cell-based. In outline: as §1
The subject of assay [14] is COLO 320. Kind of assay: Tested in vitro against colo-320 human colon adenocarcinoma. Type of assay: functional, cell-based. Particulars: COLO 320, Colon. In outline: as §1
Assay [15] has as its system PC-13. Put plainly: Tested in vitro against PC-13 human lung large cell carcinoma. Type of assay: functional, cell-based. In outline: as §1
Assay [16] deals with L1210. Kind of assay: Tested in vitro inhibitory activity against murine leukemia L1210. Particulars: Mus musculus. Type of assay: functional, cell-based. In outline: as §1
In assay [17] the test system is HOS-TE85. Kind of assay: Tested in vitro against MNNG/HOS cell line human osteosarcoma. The format is functional, cell-based. In outline: as §1
The test system of assay [18] is PC-9. Kind of assay: Tested in vitro against PC-9 human lung adenocarcinoma. Type of assay: functional, cell-based. The method in brief: as §1
Assay [19] relates to HT-1080. Kind of assay: Tested in vitro against HT1080 cell line human fibrosarcoma. The format is functional, cell-based. The method in brief: as §1

Regarding `N#C[C@H]1C(O)[C@@H](CO)O[C@H]1n1ccc(=O)[nH]c1=O` (some centres not stated), the inhibition at 100 µg/mL in assay [1] worked out at 10.2%; in [2] it was 8.4%.
On to `Nc1ccn([C@@H]2O[C@H](CO)[C@@H](O)[C@@H]2O)c(=O)n1` [CYTARABINE], for which the IC50 in assay [3] was over 410 µM; in [4], over 410 µM; in assay [5], 1.1 µM; in assay [6], over 410 µM; in assay [7], over 410 µM; in assay [8], 2.3 µM. The half-maximal inhibitory concentration (IC50) was over 410 µM in [9]; over 410 µM in [10]; 57.6 µM in assay [11]; over 410 µM in assay [12]; 0.62 µM in assay [13]; 0.04 µM in assay [14]. The IC50 in [15] was over 410 µM; in assay [16], 0.05 µM.
In the case of `Cc1cn([C@@H]2O[C@H](CO)C(O)[C@@H]2C#N)c(=O)[nH]c1=O` (some centres not stated), the inhibition at 100 µg/mL in [1] is 6.7%; in [2] it was -6%.
Turning to `N#CC1=C[C@@H](CO)O[C@H]1n1ccc(N)nc1=O`, the IC50 in assay [3] was 427 µM; in [4], over 430 µM; in [5], over 430 µM; in assay [17], 205 µM; in assay [6], 273 µM; in assay [18], over 430 µM. In addition, the IC50 in assay [7] is 235 µM; in assay [9], 31.6 µM; in [10] it was 350 µM; in assay [11], 376 µM; in [12], 145 µM; in [13] it was 299 µM. The half-maximal inhibitory concentration (IC50) amounted to 150 µM in assay [14], 363 µM in [15], 248 µM in [19] and 261 µM in assay [16]. The inhibition at 100 µg/mL in assay [2] was found to be 46.8%.
For the molecule `N#C[C@H]1[C@H](O)[C@@H](CO)O[C@H]1n1cnc2c(N)ncnc21`, the IC50 in assay [3], in assay [4], in [5], in assay [17], in [6] and in assay [18] was over 360 µM each time. Also, the IC50 in assay [7] was over 360 µM; in assay [8], 163 µM; in assay [9], over 360 µM; in assay [10], over 360 µM; in [11] it was over 360 µM; in assay [12] it was 308 µM. The IC50 in assay [13] was over 360 µM; in [14], over 360 µM; in assay [15], over 360 µM; in assay [19] it was over 360 µM; in assay [16], 5.8 µM.

As a reminder, the inhibition is the change of the read-out against control, counted positive when it falls. The IC50 is the concentration that inhibits the measured activity by half. A higher IC50 goes with a need for much substance.
